Published values collected from several papers.
Lines come from different studies, so protocols differ.
Target: Cannabinoid receptor 2 (CNR2, Homo sapiens, UniProt P34972)
Read-out: ligand displacement
Technique: radioligand

SMILES | notes | Ki [nM]
CCCCCc1cc(O)c(C/C=C(\C)CCC2OC2(C)C)c(O)c1 (stereo not drawn) | cell membranes | 4720
Cc1nc([C@@](C)(CC2CC2)NC(=O)c2cc(OCC(F)(F)F)c(C3CC3)cn2)no1 | cell membranes | 76
CCCCCc1cc(O)c2c(c1)OC(C)(C)c1cc(O)c(C)cc1-2 | cell membranes | 11
CCOC(=O)[C@H](CSC)NC(=O)c1ccc(C2CC2)c(Cc2ccc(F)cc2)n1 | cell membranes | 3.2
CCCCCc1cc(O)c2c(c1)OC(C)(C)[C@@H]1CC=C(C)[C@H](O)[C@@H]21 | cell membranes | 30
CCCCCn1c2ccccc2c2cc(C(=O)NCC3CCN(CC(=O)NC(C)(C)C)CC3)ccc21 | – | > 5000
CCCCC/C=C\C/C=C\C/C=C\C/C=C\CCCC(=O)NCCCl | cell membranes | 5200
CCOC(=O)C(CC)(CCCSCCOCCOCCNc1ccc([N+](=O)[O-])c2nonc12)NC(=O)c1ccc(C2CC2)c(Cc2ccc(F)cc2)n1 (racemic) | cell membranes | 22
Cc1c(C(=O)Nc2ccc(C(F)(F)F)cn2)nc(-c2ccc(Cl)cc2Cl)n1-c1ccc(OS(=O)(=O)CCC(F)(F)F)cc1 | cell membranes | 4.9
CCCC(C)(C)c1ccc2c(c1)OC(C)(C)[C@@H]1CC=C(C)C[C@@H]21 | cell membranes | 34.9
CCCCCc1cc(O)c2c(c1)OC(C)(C)c1ccc(C)cc1-2 | cell membranes | 73
CCOC(=O)C(CC)(CCCSC)NC(=O)c1ccc(C2CC2)c(Cc2ccc(F)cc2)n1 (stereo not drawn) | cell membranes | 1.3
CCCc1cc(O)c2c(c1)OC(C)(C)c1ccc(C)cc1-2 | cell membranes | 4780
CCCCCn1cc(C(=O)C2C(C)(C)C2(C)C)c2ccccc21 | cell membranes | 4.51
CCOC(=O)C(CC)(CCCSCCOCCOCCOCCOCCNC(=O)OC(C)(C)C)NC(=O)c1ccc(C2CC2)c(Cc2ccc(F)cc2)n1 (stereo not drawn) | cell membranes | 140
